# Tested on: Mycobacterium tuberculosis
# Experiment: Antitubercular activity against Mycobacterium tuberculosis 90-221387
# Type: functional
# Outline: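 Agar proportion method on Middlebrook 7H10 with OADC, clinical susceptible isolate 90-221387. Compound serially diluted into agar at 50-56 °C, final 100 to 0.8 µg/mL, in quadrant plates. Inoculum in 7H9 broth adjusted to McFarland no. 1, then 10-2 dilution, spotted on each quadrant. Incubated 35 °C, 10% CO2, 2 weeks. MIC read; ethambutol positive control; means of 3 or 4 replicates.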
row,SMILES,MIC [µM]
1,CC(=O)O[C@H]1CC[C@@H](C)[C@]23OC(C)(C)[C@H](C[C@H](OC(=O)c4ccccc4)[C@]12COC(=O)c1ccccc1)[C@H]3OC(=O)c1ccccc1,78.1
2,CC(=O)O[C@H]1C[C@@H](C)[C@]23OC(C)(C)[C@H](C[C@H](OC(=O)c4ccccc4)[C@]2(COC(=O)c2ccccc2)[C@H]1OC(C)=O)[C@H]3OC(=O)c1ccccc1,96
3,CC(=O)O[C@H]1CC[C@@H](C)[C@@]23C[C@@H](C[C@H](OC(=O)c4ccccc4)[C@]12C)C(C)(C)O3,26
4,CC(=O)O[C@H]1[C@@H](O)C[C@@H](C)[C@]23OC(C)(C)[C@H](C[C@H](OC(=O)c4ccccc4)[C@]12COC(=O)c1ccccc1)[C@H]3OC(=O)c1ccccc1,19.5
5,CC(=O)O[C@H]1C[C@@H](C)[C@]23OC(C)(C)[C@H](C[C@H](OC(=O)c4ccccc4)[C@]2(COC(=O)c2ccccc2)[C@H]1O)[C@H]3OC(=O)c1ccccc1,15.8
6,O=Cc1ccc(O)cc1 [4-HYDROXYBENZALDEHYDE],> 400
7,CC[C@H](CC[C@@H](C)[C@H]1CC[C@H]2[C@@H]3CC=C4CC(=O)CC[C@]4(C)[C@H]3CC[C@]12C)C(C)C [BETA-SITOSTENONE],> 400
8,CC[C@H](CC[C@@H](C)[C@H]1CC[C@H]2[C@@H]3CC=C4C[C@@H](O)CC[C@]4(C)[C@H]3CC[C@]12C)C(C)C [BETA-SITOSTEROL],> 400
9,CC[C@@H](CO)NCCN[C@@H](CC)CO [ETHAMBUTOL],30.6
10,O=Cc1cc(Cc2ccc(O)cc2)ccc1O [FORKIENIN],276
11,CC(=O)O[C@H]1C[C@@H](C)[C@]23OC(C)(C)[C@H](C[C@H](OC(=O)c4ccccc4)[C@]2(COC(=O)c2ccccc2)[C@H]1OC(C)=O)[C@H]3OC(C)=O [MUTANGIN],51.8
12,CC(=O)O[C@H]1[C@@H](OC(=O)c2ccccc2)C[C@@H](C)[C@]23OC(C)(C)[C@H](C[C@H](OC(=O)c4ccccc4)[C@]12C)[C@H]3OC(=O)c1ccccc1 [ORBICULIN G],14.6
13,O=C(O)c1ccc(O)cc1 [PARABEN],362
14,COc1cc(C(=O)O)cc(OC)c1O [SYRINGIC ACID],318
15,COc1cc(C(=O)O)ccc1O [VANILLIC ACID],375

# Reference: ChEMBL document CHEMBL1141424, “Antitubercular dihydroagarofuranoid sesquiterpenes from the roots of Microtropis fokienensis” (2007)
